In ChEMBL document CHEMBL1122658, “Amnesia-reversal activity of a series of N-[(disubstituted-amino)alkyl] -2-oxo-1-pyrrolidineacetamides, including pramiracetam” (1984):
Where “and” joins values, the source holds several entries; their conditions need not be identical. Equal values may be shown once.

What was measured:
Mus musculus [1] = assay: Ability to reverse electroconvulsive shock induced amnesia in mice, after administering intraperitoneally at a dose of 1.25 mg/kg; type: functional; conditions: route intraperitoneal
In short: (§1)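 Male CF-1 mice (20-25 g), five groups of 20, trained in one trial on step-through inhibitory avoidance (darkened chamber). ECS given 2 h after training. Test drug or vehicle placebo injected ip 2 h after ECS, 1 h before retention test. Entry into box within 60 s scored as amnesia. % reversal = (drug − base-line ECS+placebo)/(ceiling no-ECS+placebo − base-line) ×100.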

Mus musculus [2] = assay: Ability to reverse electroconvulsive shock (ECS) induced amnesia in mice, after administering intraperitoneally, at a dose of 5 mg/kg; type: functional; conditions: route intraperitoneal; in short: as §1
Mus musculus [3] = assay: Ability to reverse electroconvulsive shock induced amnesia in mice, after administering intraperitoneally at a dose of 20.0 mg/kg; type: functional; conditions: route intraperitoneal; in short: as §1
Mus musculus [4] = assay: Compound was evaluated for the ability to reverse electroconvulsive shock (ECS) induced amnesia in mice, after administering intraperitoneally, at a dose of 80.0 mg/kg; 18 of 20 mice died at this dose; type: functional; conditions: route intraperitoneal; in short: as §1
Mus musculus [5] = assay: Ability to reverse electroconvulsive shock induced amnesia in mice, after administering intraperitoneally at a dose of 2.5 mg/kg; type: functional; conditions: route intraperitoneal; in short: as §1
Mus musculus [6] = assay: Ability to reverse electroconvulsive shock (ECS) induced amnesia in mice, after administering intraperitoneally, at a dose of 0.63 mg/kg; type: functional; conditions: route intraperitoneal; in short: as §1
Mus musculus [7] = assay: Ability to reverse electroconvulsive shock (ECS) induced amnesia in mice, after administering intraperitoneally, at a dose of 10.0 mg/kg; type: functional; conditions: route intraperitoneal; in short: as §1
Mus musculus [8] = assay: Ability to reverse electroconvulsive shock induced amnesia in mice, after administering intraperitoneally at a dose of 5 mg/kg; type: functional; conditions: route intraperitoneal; in short: as §1
Mus musculus [9] = assay: Compound was evaluated for the ability to reverse electroconvulsive shock (ECS) induced amnesia in mice, after administering intraperitoneally, at a dose of 5 mg/kg; type: functional; conditions: route intraperitoneal; in short: as §1
Mus musculus [10] = assay: Ability to reverse electroconvulsive shock (ECS) induced amnesia in mice, after administering intraperitoneally, at a dose of 80 mg/kg; type: functional; conditions: route intraperitoneal; in short: as §1
Mus musculus [11] = assay: Ability to reverse electroconvulsive shock induced amnesia in mice, after administering intraperitoneally at a dose of 20 mg/kg; type: functional; conditions: route intraperitoneal; in short: as §1
Mus musculus [12] = assay: Ability to reverse electroconvulsive shock (ECS) induced amnesia in mice, after administering intraperitoneally, at a dose of 0.31 mg/kg; type: functional; conditions: route intraperitoneal; in short: as §1
Mus musculus [13] = assay: Ability to reverse electroconvulsive shock (ECS) induced amnesia in mice, after administering intraperitoneally, at a dose of 80.0 mg/kg; type: functional; conditions: route intraperitoneal; in short: as §1
Mus musculus [14] = assay: Ability to reverse electroconvulsive shock (ECS) induced amnesia in mice, after administering intraperitoneally, at a dose of 160 mg/kg; type: functional; conditions: route intraperitoneal; in short: as §1
Mus musculus [15] = assay: Compound was evaluated for the ability to reverse electroconvulsive shock (ECS) induced amnesia in mice, after administering intraperitoneally, at a dose of 40 mg/kg; type: functional; conditions: route intraperitoneal; in short: as §1
Mus musculus [16] = assay: Compound was evaluated for the ability to reverse electroconvulsive shock (ECS) induced amnesia in mice, after administering intraperitoneally, at a dose of 320 mg/kg; type: functional; conditions: route intraperitoneal; in short: as §1
Mus musculus [17] = assay: Compound was evaluated for the ability to reverse electroconvulsive shock (ECS) induced amnesia in mice, after administering intraperitoneally, at a dose of 10 mg/kg; type: functional; conditions: route intraperitoneal; in short: as §1
Mus musculus [18] = assay: Compound was evaluated for the ability to reverse electroconvulsive shock (ECS) induced amnesia in mice, after administering intraperitoneally, at a dose of 40.0 mg/kg; type: functional; conditions: route intraperitoneal; in short: as §1
Mus musculus [19] = assay: Compound was evaluated for the ability to reverse electroconvulsive shock (ECS) induced amnesia in mice, after administering intraperitoneally, at a dose of 320.0 mg/kg; 18 of 20 mice died at this dose before completion of the test; type: functional, organism-based; set-up: dose 320 mg/kg; in short: as §1
Mus musculus [20] = assay: Compound was evaluated for the ability to reverse electroconvulsive shock (ECS) induced amnesia in mice, after administering intraperitoneally, at a dose of […] mg/kg; type: functional; in short: as §1

CCC1CCC(=O)N1CC(=O)NCCCN1C(C)CCCC1C (configuration not stated)
Amnesia reversal (Mus musculus [1]): 20%
Amnesia reversal (Mus musculus [2]): 50%
Amnesia reversal (Mus musculus [3]): 42%
Amnesia reversal (Mus musculus [4]): 42%
Amnesia reversal (Mus musculus [5]): 50%

CCC1CCC(=O)N1CC(=O)NCCN(C(C)C)C(C)C (configuration not stated)
Amnesia reversal (Mus musculus [1]): 20%
Amnesia reversal (Mus musculus [3]): 17%
Amnesia reversal (Mus musculus [6]): 20%
Amnesia reversal (Mus musculus [7]): 60%
Amnesia reversal (Mus musculus [8]): 58%
Amnesia reversal (Mus musculus [5]): 58%

NC(=O)CN1CCCC1=O [PIRACETAM]
Amnesia reversal (Mus musculus [9]): 15%
Amnesia reversal (Mus musculus [2]): 10%
Amnesia reversal (Mus musculus [10]; 80 mg/kg): 15% and 10%
Amnesia reversal (Mus musculus [11]): 20%

Cn1c(=O)c2c(ncn2C)n(C)c1=O [CAFFEINE]
Amnesia reversal (Mus musculus [1]): 0%
Amnesia reversal (Mus musculus [12]): 10%
Amnesia reversal (Mus musculus [2]): 0%
Amnesia reversal (Mus musculus [6]): 5%
Amnesia reversal (Mus musculus [5]): 10%

CC(C)(CNC(=O)CN1CCCC1=O)N1CCCCC1
Amnesia reversal (Mus musculus [13]): 55%
Amnesia reversal (Mus musculus [3]): 27%
Amnesia reversal (Mus musculus [14]): 45%
Amnesia reversal (Mus musculus [8]): 18%
Amnesia reversal (Mus musculus [15]): 73%
Amnesia reversal (Mus musculus [16]): 27%

CC(C)CN(CCNC(=O)CN1CCCC1=O)CC(C)C
Amnesia reversal (Mus musculus [13]): 15%
Amnesia reversal (Mus musculus [1]): 25%
Amnesia reversal (Mus musculus [3]): 25%
Amnesia reversal (Mus musculus [7]): 25%
Amnesia reversal (Mus musculus [8]): 54%
Amnesia reversal (Mus musculus [5]): 33%

O=C(CN1CCCC1=O)NCCCN1CCOCC1
Amnesia reversal (Mus musculus [13]): 58%
Amnesia reversal (Mus musculus [3]): 17%
Amnesia reversal (Mus musculus [14]): 54%
Amnesia reversal (Mus musculus [8]): 0%
Amnesia reversal (Mus musculus [16]): 15%

[Cl-].[Li+] [CHLOROLITHIUM]
Amnesia reversal (Mus musculus [1]): 10%
Amnesia reversal (Mus musculus [3]): 25%
Amnesia reversal (Mus musculus [6]): 15%
Amnesia reversal (Mus musculus [7]): 30%
Amnesia reversal (Mus musculus [10]): 20%
Amnesia reversal (Mus musculus [8]): 15%
Amnesia reversal (Mus musculus [15]): 30%
Amnesia reversal (Mus musculus [5]): 15%

N[C@@H]1C[C@H]1c1ccccc1.N[C@H]1C[C@@H]1c1ccccc1 [TRANYLCYPROMINE]
Amnesia reversal (Mus musculus [1]): 10%
Amnesia reversal (Mus musculus [7]): 10%
Amnesia reversal (Mus musculus [8]): 15%
Amnesia reversal (Mus musculus [5]): 5%

C1CCc2nnnn2CC1 [PENTYLENETETRAZOL]
Amnesia reversal (Mus musculus [8]): 20%
Amnesia reversal (Mus musculus [15]): 15%
Amnesia reversal (Mus musculus [5]): 15%
Amnesia reversal (Mus musculus [11]): 15%
Amnesia reversal (Mus musculus [17]): 10%

CCC1(C)CC(=O)NC1=O (configuration not stated) [ETHOSUXIMIDE]
Amnesia reversal (Mus musculus [10]): 10%
Amnesia reversal (Mus musculus [14]): 10%
Amnesia reversal (Mus musculus [15]): 10%
Amnesia reversal (Mus musculus [11]): 12%
Amnesia reversal (Mus musculus [17]): 15%

CN(C)CCCN1c2ccccc2CCc2ccccc21 [IMIPRAMINE]
Amnesia reversal (Mus musculus [18]): 15%
Amnesia reversal (Mus musculus [8]): 10%
Amnesia reversal (Mus musculus [11]): 5%
Amnesia reversal (Mus musculus [17]): 10%

CC1CCCC(C)N1CCCNC(=O)CN1CCC(c2ccccc2)C1=O (configuration not stated)
Amnesia reversal (Mus musculus [9]): 50%
Amnesia reversal (Mus musculus [10]): 0%
Amnesia reversal (Mus musculus [11]): 67%

CC1CCCC(C)N1CCCCNC(=O)CN1CCCC1=O (configuration not stated)
Amnesia reversal (Mus musculus [19]): 18 of 20 mice died at this dose before completion of the test
Amnesia reversal (Mus musculus [10]): 100%
Amnesia reversal (Mus musculus [14]): 60%
Amnesia reversal (Mus musculus [8]): 50%
Amnesia reversal (Mus musculus [11]): 60%

COC(=O)C(c1ccccc1)C1CCCCN1 (configuration not stated) [METHYLPHENIDATE]
Amnesia reversal (Mus musculus [1]): 15%
Amnesia reversal (Mus musculus [3]): 15%
Amnesia reversal (Mus musculus [7]): 10%
Amnesia reversal (Mus musculus [8]): 15%
Amnesia reversal (Mus musculus [5]): 10%

CC1CCCCN1CCCNC(=O)CN1CCCC1=O (configuration not stated)
Amnesia reversal (Mus musculus [13]): 17%
Amnesia reversal (Mus musculus [1]): 0%
Amnesia reversal (Mus musculus [20]): 10%
Amnesia reversal (Mus musculus [3]): 33%
Amnesia reversal (Mus musculus [6]): 0%
Amnesia reversal (Mus musculus [8]): 33%

NC1=NC(=O)C(c2ccccc2)O1 (configuration not stated) [PEMOLINE]
Amnesia reversal (Mus musculus [18]): 56%
Amnesia reversal (Mus musculus [2]): 20%
Amnesia reversal (Mus musculus [5]): 20%
Amnesia reversal (Mus musculus [11]): 44%
Amnesia reversal (Mus musculus [17]): 56%
